# Assay outcomes from PubChem BioAssay.
# Only some compounds are listed: those with a hit (about 0.79% of all), similar ones and a draw of the others.
# hIAP block – human IAP inhibitors, primary screen, biochemical, luminescence, uHTS. actives 0.12% (n = 330,000). inhibition, % at 10 µM. purified IAP, CDP-Star luminescence, 30 min;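 active means inhibition reaching a set limit with compound at 10 µM in the primary screen, cut at about 35% in these data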;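 further: plate controls were DMSO wells with enzyme for no effect and no-enzyme buffer wells for full effect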
# Target sequence (P09923 whole entry, looked up): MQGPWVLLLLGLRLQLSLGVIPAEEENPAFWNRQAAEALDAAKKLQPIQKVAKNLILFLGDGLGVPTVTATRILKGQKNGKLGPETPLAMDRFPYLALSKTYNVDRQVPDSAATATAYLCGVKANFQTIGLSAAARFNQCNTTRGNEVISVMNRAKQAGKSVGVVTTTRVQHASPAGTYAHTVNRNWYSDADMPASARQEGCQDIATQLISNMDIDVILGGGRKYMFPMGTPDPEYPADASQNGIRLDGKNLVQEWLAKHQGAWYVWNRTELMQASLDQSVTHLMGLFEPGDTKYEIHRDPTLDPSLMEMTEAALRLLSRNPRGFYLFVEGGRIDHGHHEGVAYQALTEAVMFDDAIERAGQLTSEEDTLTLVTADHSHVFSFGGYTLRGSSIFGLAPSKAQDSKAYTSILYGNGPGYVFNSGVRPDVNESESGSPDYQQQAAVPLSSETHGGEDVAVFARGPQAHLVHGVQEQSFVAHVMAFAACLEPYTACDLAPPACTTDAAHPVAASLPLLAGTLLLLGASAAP
# mIAP activ – activators of mouse IAP, primary screen, biochemical, luminescence, uHTS. activation factor at 10 µM. AID 2805, 2010. actives 0.24% (n = 330,000). muIAP, CDP-Star luminescence, 30 min; stronger effect = higher value; 1 = vehicle-only enzyme signal, 0 = enzyme-free wells;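 active means activation factor of at least 2 at 20 µM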
#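 Assay system: mouse IAP enzyme / Compound: DMSO-dissolved test compounds / Timing: 30 min, room temperature / Measured by: luminescence from enzymatic CDP-Star hydrolysis / Control set: DMSO-only wells, enzyme-free buffer wells as negative control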
# mIAP block – inhibitors of mouse IAP, primary screen, biochemical, luminescence, uHTS; intestinal alkaline phosphatase [Mus musculus]; purified mouse IAP, CDP-Star luminescence, 30 min; inhibition, % at 10 µM; actives 0.2% (n = 330,000);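 active means inhibition of at least 40% at 10 µM in the primary screen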;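 further: plate controls were DMSO with enzyme for no effect and no enzyme wells for full effect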
# bIAP inh – bovine intestinal alkaline phosphatase inhibitors, primary screen, selectivity assay for TNAP inhibitor project, biochemical, bovine IAP, CDP-star luminescence. alkaline phosphatase, intestinal [Bos taurus]. inhibition, % at 20 µM. AID 1019, 2008. purified bovine IAP, 30 min. 190,000 tested, under 10 active;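 active means over 50% inhibition of intestinal alkaline phosphatase at 20 µM in the single-dose screen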
#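 System: purified bovine intestinal alkaline phosphatase (IAP) enzyme; Input: IAP diluted 1/65,000,000 in the well; Measured by: CDP-star luminescence signal; Compound dosing: 20 µM single dose; Incubation: 30 min reaction at room temperature.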
# bIAP act – bovine intestinal alkaline phosphatase activators, primary screen, biochemical, bovine IAP, CDP-star luminescence. alkaline phosphatase, intestinal [Bos taurus]. purified bovine IAP, 30 min; stronger effect = higher value; fold of DMSO-control signal, blank-subtracted. activation factor at 20 µM. actives 0.17% (n = 200,000). AID 1016, 2008;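 active means activation factor of 2 or more at 20 µM, a signal rise over negative controls twice the positive control's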
# hIAP activ – human IAP activators, primary screen, biochemical, luminescence, uHTS. Intestinal-type alkaline phosphatase (Homo sapiens), P09923. purified human IAP, CDP-Star luminescence, 30 min; stronger effect = higher value; 1 = vehicle-only enzyme, 0 = enzyme-free background. activation factor at 10 µM. actives 0.16% (n = 330,000);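 active means activation factor of the enzyme at least 2-fold when tested at 20 µM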
# * hit, by the source's call; i = inactive; x = not tested or not shown.
SMILES,hIAP block,mIAP activ,mIAP block,bIAP inh,bIAP act,hIAP activ
CC1Cc2ccccc2N1C(=O)CSc1nnc(Cc2ccccc2)n1CCc1ccccc1 (configuration not stated),x,x,x,-442.1,5.4*,x
Cc1cccc(C)c1NC1=NC2(CCCCC2)N=C(N)N1,-24.1,1.04,-4.3,-19.5,1.2,1.24
Cc1ccc(NP(=O)(Nc2ccc(C)cc2)Nc2ccc(C)cc2)cc1,-25.4,2.46*,-146.4,-21.9,1.2,1.25
CCCCN(S(=O)(=O)c1ccccc1)S(=O)(=O)c1ccccc1,-0.4,0.986,1.4,x,x,1
S=C(NCc1ccccc1)NC1CCCc2ccccc21 (configuration not stated),-3.5,2.57*,-156.6,-3.2,1,1.03
CSc1cccc(NC(=S)Nc2cc(C)ccc2C)c1,-1.7,1.33,-32.6,x,x,1.02
Cc1csc2c(N3CCN(C(=O)Nc4ccc(Cl)c(Cl)c4)CC3)ncnc12,-43.1,2.39*,-138.9,x,x,1.43
COc1cc(C)c(CN2CCN(S(=O)(=O)c3ccc(Cl)s3)CC2)cc1OC,2.2,0.892,10.8,x,x,0.978
O=C(Nc1ccc(F)cc1)Nc1cnccn1,15.6,0.99,1.0,x,x,0.844
COc1ccc(NC(=O)Nc2cccc(OC)c2)cc1,4.8,1.67,-66.5,x,x,0.952
Cc1ccc(C(=O)NNC(=S)NC(=O)c2ccccc2)cc1,5.6,0.933,6.7,x,x,0.944
Nc1c(C(=O)Nc2ccc(Br)cc2)sc2nc(-c3ccco3)ccc12,30.8,0.627,37.3,0.0,1,0.692
CC(=O)NNc1ncnc2c1cnn2-c1ccc(C)cc1,-206.1,0.815,18.5,-27.7,1.3,3.06*
COc1ccc(CNc2ncnc3c2[nH]c2cc(OC)c(OC)cc23)cc1,-5.7,1.85,-84.9,x,x,1.06
Cc1cc(-c2csc(NC(=O)c3ccc(C#N)cc3)n2)c(C)n1Cc1ccco1,1.0,0.59,41.0*,9.9,0.9,0.99
CC(O)CNc1nc2ccccc2n1-c1ncnc2sc3c(c12)CCC3 (configuration not stated),-8.2,1.44,-43.9,-105.4,2.1*,1.08
O=C1c2c(O)cc(O)cc2O[C@@]12c1c(cc(O)c3c1O[C@H](c1ccc(O)cc1)[C@@H](O)C3)O[C@@H]2c1ccc(O)cc1,7.4,0.588,41.2*,1.2,1,0.926
CCCCNc1nc2ccccc2[nH]1,-14.4,0.907,9.3,-209.9,3.1*,1.14
CN(CC(=O)Nc1cccc(F)c1)C(=O)c1ccccc1Sc1ccccc1C#N,-0.5,1.05,-5.2,x,x,1
O=C(CN1C(=O)c2ccccc2S1(=O)=O)c1ccc(F)c(F)c1,2.4,0.977,2.3,x,x,0.976
CC(=O)c1cccc(NC(=O)C2CCCN(S(=O)(=O)c3ccc(F)cc3)C2)c1 (configuration not stated),-14.2,1.03,-3.0,13.0,0.9,1.14
Cc1ccc(NC(=O)CCNS(=O)(=O)c2ccc3[nH]c(=O)oc3c2)cc1C,-22.9,0.904,9.6,x,x,1.23
Cc1ccc(NC(=O)Nc2ccc3c(c2)N(C)C(=O)CS3)cc1C,-28.1,3.09*,-208.9,-4.8,1,1.28
Nc1[nH]nc2nc(NCc3ccccc3)c3c(c12)CCN(Cc1ccccc1)C3,-1.0,1.16,-15.9,-370.5,4.7*,1.01
COc1cc(/C=C2\SC(=S)N(NC(=O)c3cccnc3)C2=O)ccc1O,30.2,0.647,35.3,x,x,0.698
SMILES,hIAP block,mIAP activ,mIAP block,bIAP inh,bIAP act,hIAP activ
CC(C)OC(=O)c1sc2nc(-c3ccccc3)ccc2c1N,-33.9,1.22,-22.2,-9.8,1.1,1.34
CC(C(=O)Nc1ncc([N+](=O)[O-])s1)N1C(=O)c2ccccc2S1(=O)=O (configuration not stated),6.4,0.914,8.6,x,x,0.936
O=C(/C=C/c1ccc([N+](=O)[O-])cc1)NCc1cccs1,-20.0,1.1,-9.9,-387.0,4.9*,1.2
C=CCn1c(COc2ccccc2)nc2ccccc21,-0.8,0.997,0.3,x,x,1.01
Clc1ccc(-n2nnc(-c3cccnc3Cl)n2)cc1Cl,4.7,0.508,49.2*,9.7,0.9,0.953
COc1ccc(CCNC(=O)c2cc(-c3ccc(Cl)c(Cl)c3)oc2C)cc1,6.8,3.43*,-243.1,-8.8,1.1,0.932
O=C(N=C1SC2CS(=O)(=O)CC2N1Cc1ccc(Cl)cc1)C1CC1 (configuration not stated),-2.2,1.01,-1.0,x,x,1.02
Cc1ccccc1NC(=O)Cc1nc(COC(=O)c2ccc(S(C)(=O)=O)c([N+](=O)[O-])c2)cs1,14.0,0.896,10.4,x,x,0.86
CC(NC(=S)Nc1cccc(C(F)(F)F)c1)C(C)(C)C (configuration not stated),-16.7,3.67*,-266.5,15.3,0.8,1.17
N#CCc1ccc(NC(=O)Nc2cccc(Cl)c2)cc1,-39.0,2.76*,-176.1,7.4,0.9,1.39
COCCN1C(=O)C(=O)/C(=C(/O)c2ccc(S(=O)(=O)N3CCOCC3)cc2)C1c1cccc(OC)c1 (configuration not stated),-4.9,1.05,-5.3,x,x,1.05
OC[C@@H]1[C@@H](c2ccc(Cl)cc2)C(c2ccccc2)=NN1c1ccccc1,x,2.05*,-104.9,x,x,x
O=C(Nc1cccc(Cl)c1)Nc1cc(S(=O)(=O)N2CCOCC2)ccc1N1CCCC1,-18.2,3.72*,-272.3,-2.1,1,1.18
CC(O)c1nc2ccccc2n1C/C=C/c1ccccc1 (configuration not stated),-8.0,0.94,6.0,-0.7,1,1.08
O=C(CC1(CC(=O)N2CCOCC2)CCCC1)Nc1ccc(F)cc1,-6.7,1.14,-14.0,x,x,1.07
COc1ccc(OC)c(C(=O)NC(CC(N)=O)c2ccc(NCc3ccccn3)c([N+](=O)[O-])c2)c1 (configuration not stated),26.0,0.984,1.6,x,x,0.74
CCc1ccccc1NC(=S)NC1CC2CCCC(C1)N2Cc1cccs1 (configuration not stated),6.9,2.4*,-139.8,-43.4,1.4,0.931
Cc1ccc(NC(=O)C(Cc2ccccc2)n2cccc2)cc1 (configuration not stated),-13.6,1.28,-28.2,x,x,1.14
Cc1ccc(SCC(=O)Nc2ccc(N3CCN(C)CC3)c(F)c2)c(C)c1,-3.3,0.577,42.3*,-27.8,1.3,1.03
CC(=O)N1[C@H](C)C=C[C@]1(Cc1ccccc1)C(=O)NCCc1c[nH]c2ccccc12,16.0,0.992,0.8,x,x,0.84
COc1ccc2[nH]c3c(NCCC4=CCCCC4)ncnc3c2c1,x,x,x,-112.9,2.1*,x
O=C(Nc1nc(-c2ccco2)c(-c2ccco2)s1)c1cnccn1,-20.9,0.564,43.6*,x,x,1.21
